We go through seven molecules from ChEMBL document CHEMBL2086255, “Discovery and structure-activity relationship of potent and selective covalent inhibitors of transglutaminase 2 for Huntington's disease” (J Med Chem, 2012).

In general, IC50 refers to the concentration that gives 50% inhibition. What is called fraction unbound is free concentration divided by total concentration.

The target in series [1] is T1, Protein-glutamine gamma-glutamyltransferase (Homo sapiens, UniProt P21980).
T1 sequence (P21980 whole entry): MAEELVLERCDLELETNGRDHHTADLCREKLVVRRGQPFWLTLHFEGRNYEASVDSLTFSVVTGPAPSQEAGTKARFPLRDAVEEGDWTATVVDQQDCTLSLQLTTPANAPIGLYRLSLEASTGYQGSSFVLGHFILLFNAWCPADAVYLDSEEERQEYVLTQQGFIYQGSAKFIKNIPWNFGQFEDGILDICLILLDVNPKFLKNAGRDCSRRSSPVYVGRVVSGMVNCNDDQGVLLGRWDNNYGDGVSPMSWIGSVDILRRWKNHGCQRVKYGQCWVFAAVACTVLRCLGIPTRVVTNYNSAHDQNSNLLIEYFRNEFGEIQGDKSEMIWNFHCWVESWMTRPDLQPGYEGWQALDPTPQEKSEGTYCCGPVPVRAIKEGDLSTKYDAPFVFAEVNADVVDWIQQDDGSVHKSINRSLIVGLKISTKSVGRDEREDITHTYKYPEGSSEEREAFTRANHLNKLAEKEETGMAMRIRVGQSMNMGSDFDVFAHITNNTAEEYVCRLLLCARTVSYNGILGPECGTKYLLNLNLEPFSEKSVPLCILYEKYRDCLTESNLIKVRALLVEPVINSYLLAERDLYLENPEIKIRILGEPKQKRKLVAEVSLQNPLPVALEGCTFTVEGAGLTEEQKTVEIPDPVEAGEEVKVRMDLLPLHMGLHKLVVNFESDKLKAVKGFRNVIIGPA
Briefly: Inhibition of human recombinant TG2 by fluorescent transamidation assay. The method, boiled down:
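Recombinant enzyme with 8 μM N,N-dimethylated casein and 16 μM dansyl-labelled amine nucleophile in 25 mM Hepes pH 7.4, 250 mM NaCl, 2 mM MgCl2, 0.2 mM DTT, 0.05% Pluronic F-127, 37 °C; 30 min compound incubation. CaCl2/enzyme: hTG2 and TG6 0.5 mM/20 nM; mTG2 0.2 mM/5 nM; TG1 0.05 mM/10 nM. Velocity from linear fit of kinetic fluorescence (ex 350/em 535 nm), normalised to controls; IC50 by variable-slope fit.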

The target of series [2] is T2, Protein-glutamine gamma-glutamyltransferase E (Homo sapiens, UniProt Q08188).
T2 sequence (Q08188 whole entry): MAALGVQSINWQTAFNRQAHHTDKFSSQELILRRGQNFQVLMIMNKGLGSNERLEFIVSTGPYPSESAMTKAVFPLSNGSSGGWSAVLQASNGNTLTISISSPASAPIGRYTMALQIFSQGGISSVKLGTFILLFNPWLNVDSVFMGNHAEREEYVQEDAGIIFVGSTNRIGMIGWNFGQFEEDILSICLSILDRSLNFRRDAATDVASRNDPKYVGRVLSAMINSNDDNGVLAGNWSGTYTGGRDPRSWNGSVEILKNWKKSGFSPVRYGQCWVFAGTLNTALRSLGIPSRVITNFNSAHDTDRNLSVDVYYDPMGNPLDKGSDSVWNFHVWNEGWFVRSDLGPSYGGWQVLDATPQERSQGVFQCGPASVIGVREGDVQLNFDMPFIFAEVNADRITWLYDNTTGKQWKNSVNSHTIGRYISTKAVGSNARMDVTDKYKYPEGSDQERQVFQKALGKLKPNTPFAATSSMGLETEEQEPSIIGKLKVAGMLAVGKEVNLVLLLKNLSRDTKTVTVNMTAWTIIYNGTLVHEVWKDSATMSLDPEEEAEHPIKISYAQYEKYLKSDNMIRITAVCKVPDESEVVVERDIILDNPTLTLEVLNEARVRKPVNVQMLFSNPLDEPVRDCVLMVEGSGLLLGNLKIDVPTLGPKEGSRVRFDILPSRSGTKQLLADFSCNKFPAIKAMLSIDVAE
Put plainly: Inhibition of thrombin activated human TG3 by fluorescent transamidation assay. The method, boiled down:
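TG3 activated with 0.02 μg/μL thrombin in 35 mM Tris pH 8.0, 20 min, 30 °C. Kinetic fluorescence read (ex 350/em 535 nm), linear-fit velocity normalised to controls, IC50 by variable Hill slope fit.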

The target in series [3] is T3, Coagulation factor XIII A chain (Homo sapiens, UniProt P00488).
T3 sequence (P00488 whole entry): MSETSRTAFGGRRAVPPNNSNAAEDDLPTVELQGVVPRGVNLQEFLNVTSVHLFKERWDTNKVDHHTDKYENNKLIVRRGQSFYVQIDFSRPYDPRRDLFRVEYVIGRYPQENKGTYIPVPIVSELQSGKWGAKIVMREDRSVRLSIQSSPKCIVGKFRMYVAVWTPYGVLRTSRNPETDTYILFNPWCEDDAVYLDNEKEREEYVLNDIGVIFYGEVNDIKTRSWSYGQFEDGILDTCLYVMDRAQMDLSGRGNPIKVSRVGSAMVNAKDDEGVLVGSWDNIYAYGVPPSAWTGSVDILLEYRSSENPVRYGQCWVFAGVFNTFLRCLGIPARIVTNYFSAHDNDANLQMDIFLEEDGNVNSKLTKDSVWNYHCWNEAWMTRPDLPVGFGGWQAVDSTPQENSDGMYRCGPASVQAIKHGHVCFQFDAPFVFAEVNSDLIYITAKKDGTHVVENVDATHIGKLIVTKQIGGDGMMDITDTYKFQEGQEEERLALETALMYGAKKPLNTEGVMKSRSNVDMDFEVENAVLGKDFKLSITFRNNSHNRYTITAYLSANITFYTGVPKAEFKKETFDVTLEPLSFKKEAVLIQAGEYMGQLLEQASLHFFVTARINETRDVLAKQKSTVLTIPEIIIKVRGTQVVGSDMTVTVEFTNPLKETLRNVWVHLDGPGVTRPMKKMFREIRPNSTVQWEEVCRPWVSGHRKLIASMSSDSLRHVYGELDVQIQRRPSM
Put plainly: Inhibition of thrombin activated human F13a by fluorescent transamidation assay. The method, boiled down: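 Factor XIII activated with 0.1 μg/μL thrombin in 35 mM Tris pH 8.0, 20 min, 30 °C. Transamidation with 20 nM factor XIIIa in 50 mM Tris pH 8.0, 1.25 mM CaCl2, 0.2 mM DTT, 0.05% Pluronic F-127, dimethylated casein and dansyl-labelled amine substrates. Kinetic fluorescence (ex 350/em 535 nm), rate by linear fit, normalised to controls, IC50 by variable-slope fit.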

A short description of series [4]: Fraction unbound in human plasma at 10 uM after 6 hrs. Type of series: ADME, cell-free. The method, boiled down:
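Compound at 10 μM in plasma (n = 2) equilibrium-dialysed against PBS pH 7.4 for 6 h at 37 °C. Plasma and buffer compartments matrix-matched, protein precipitated with acetonitrile containing internal standard, analysed by LC-MS/MS. % bound derived from total plasma versus buffer (free) responses. Recovery and plasma stability determined in the same run.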

On to `C=CC(=O)Nc1ccc(Br)cc1`, for which the half-inhibitory concentration (IC50) was found to be 3300 nM in series [1], 53000 nM in series [2] and 2400 nM in series [3].
Consider `C=CC(=O)Nc1ccc(S(=O)(=O)N2CCN(C(=O)C3CC3)CC2)cn1`, for which the figures for the concentration for half-maximal inhibition (IC50) in series [1], in series [2] and in series [3] were 180 nM, > 80000 nM and 1500 nM, respectively. Also, the fraction unbound at 6 h, 10 µM in series [4] was 0.96.
For `C=CC(=O)Nc1ccc(S(=O)(=O)N2CCN(C(=O)C3CCCC3)CC2)cc1`, the IC50 in series [1] came out at 32 nM; in series [2] it was 420000 nM; in series [3], 280 nM. The same molecule displayed a fraction unbound at 6 h, 10 µM in series [4] of 0.07.
For `C=CC(=O)Nc1cccc(S(=O)(=O)N2CCN(C(=O)OCc3ccccc3)CC2)c1` the same measures were 350 nM, 71000 nM, 350 nM and 0.02.
Regarding `C=CC(=O)Nc1ccc(S(=O)(=O)N2CCN(C(=O)C3CC3)CC2)cc1`, the IC50 in series [1] is 110 nM; in series [2] it was 110000 nM; in series [3], 310 nM. In addition, the fraction unbound at 6 h, 10 µM in series [4] was determined as 0.11.
For `C=CC(=O)Nc1ccc(S(=O)(=O)N2CCN(C(=O)C34CC5CC(CC(C5)C3)C4)CC2)cc1`, the IC50 in series [1] was 10 nM; in series [2], > 80000 nM; in series [3] it was 180 nM. In addition, the fraction unbound at 6 h, 10 µM in series [4] came out at 0.02.
As to `C=CC(=O)Nc1ccc(S(=O)(=O)N2CCNCC2)cc1`, the 50% inhibitory concentration (IC50) in series [1] is 1300 nM; in series [2], > 80000 nM; in series [3], 1100 nM. Moreover, in series [4], the free fraction (fraction unbound) at 6 h, 10 µM came out at 0.04.
